Measured values from ChEMBL document CHEMBL2163319, “Stereoselective synthesis and antiviral activity of methyl-substituted cycloSal-pronucleotides” (J Med Chem, 2012).

Key:
[1] = Cytotoxicity against human CEM cells; type: cell-based; settings: CCRF-CEM (CEM) cells
[2] = tested on: Human immunodeficiency virus 1; experiment: Antiviral activity against HIV-1 infected in wild type CEM cells assessed as inhibition of virus-induced cytopathicity after 4 days; type: functional, organism-based; settings: Human immunodeficiency virus 1, CCRF-CEM, 96 h
Method in brief: (§1)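 Wild-type CEM/0 or thymidine kinase-deficient CEM/TK- T-lymphocyte cultures infected with HIV-1 or HIV-2 and exposed to virus and compound together for 4 days. Giant cell formation (virus-induced cytopathicity) scored by microscopy; value is the 50% effective concentration.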

[3] = Hydrolysis half life in 25 mM phosphate buffer at pH 7.3 by reversed HPLC analysis; type: physicochemical
[4] = tested on: Human immunodeficiency virus 2; experiment: Antiviral activity against HIV-2 infected in wild type CEM cells assessed as inhibition of virus-induced cytopathicity after 4 days; type: functional, organism-based; settings: Human immunodeficiency virus 2, CCRF-CEM, 96 h; method in brief: as §1
[5] = tested on: Human immunodeficiency virus 2; experiment: Antiviral activity against HIV-2 infected in thymidine kinase deficient CEM cells assessed as inhibition of virus-induced cytopathicity after 4 days; type: functional, organism-based; settings: Human immunodeficiency virus 2, CCRF-CEM, 96 h; method in brief: as §1
[6] = Hydrolysis half life in human CEM cell extracts at pH 6.9; type: ADME, CCRF-CEM
Method in brief: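 CEM cell extracts (pH 6.9) incubated with the triester, added from a 3.0 mM DMSO stock, and sampled at several incubation times. Hydrolysis half-life determined.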

Structure (SMILES) | CC50 [1] [µM] | EC50 [2] [µM] | half-life [3] [h] | EC50 [4] [µM] | EC50 [5] [µM] | half-life [6] [h]
Cc1cccc2c1O[P@@](=O)(OC[C@@H]1C=C[C@H](n3cc(C)c(=O)[nH]c3=O)O1)OC2 | 179 | 0.48 | 9.2 | 1.1 | 3.2 | 8.7
Cc1cccc2c1O[P@](=O)(OC[C@@H]1C=C[C@H](n3cc(C)c(=O)[nH]c3=O)O1)OC2 | 39 | 0.09 | 22.1 | 0.17 | 0.16 | 18
Cc1cn([C@H]2C=C[C@@H](CO)O2)c(=O)[nH]c1=O [STAVUDINE] | > 250 | 0.78 | – | 1.3 | 150 | –
